# Target: T1, M-phase inducer phosphatase 3 (Homo sapiens, UniProt P30307)
# T1 sequence (P30307 whole entry): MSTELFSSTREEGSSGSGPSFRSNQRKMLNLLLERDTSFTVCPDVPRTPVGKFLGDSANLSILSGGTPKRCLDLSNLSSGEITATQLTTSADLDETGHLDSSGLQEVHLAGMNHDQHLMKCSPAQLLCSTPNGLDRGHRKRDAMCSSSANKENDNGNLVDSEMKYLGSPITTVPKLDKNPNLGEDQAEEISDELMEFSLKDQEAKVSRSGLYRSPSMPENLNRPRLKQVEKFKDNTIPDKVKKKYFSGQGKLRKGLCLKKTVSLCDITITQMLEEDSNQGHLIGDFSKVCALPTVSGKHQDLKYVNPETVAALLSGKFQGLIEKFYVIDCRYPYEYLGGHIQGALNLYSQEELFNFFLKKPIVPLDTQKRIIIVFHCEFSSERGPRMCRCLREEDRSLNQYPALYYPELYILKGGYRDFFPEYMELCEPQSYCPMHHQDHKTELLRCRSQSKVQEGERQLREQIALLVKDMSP
# Assay: Inhibitory activity against recombinant CDC25C
# In short: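 Recombinant maltose binding protein (MBP)-CDC25C fusion enzyme, with 3-O-methylfluorescein phosphate (OMFP) as substrate. IC50 given as mean ± SEM from at least two, usually three, independent experiments.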
row,Compound,IC50 [nM]
1,"CN(C)CC=Nc1cc(O)c2nc(-c3ccccc3)oc2c1O [6-(2-(dimethylamino)ethylamino)-2-phenylbenzo[d]oxazole-4,7-dione]",230
2,"CCc1nc2c(O)cc(N=CCN(C)C)c(O)c2[nH]1 [5-(2-(dimethylamino)ethylamino)-2-ethyl-1H-benzo[d]imidazole-4,7-dione]",12000
3,"CN(C)CC=Nc1cc(O)c2nn(-c3ccccc3)cc2c1O [5-(2-(dimethylamino)ethylamino)-2-phenyl-2H-indazole-4,7-dione]",12000
4,"CN(C)CC=Nc1cc(O)c2oc(-c3ccccc3)nc2c1O [5-(2-(dimethylamino)ethylamino)-2-phenylbenzo[d]oxazole-4,7-dione]",230
5,"CN(C)CC=Nc1cc(O)c2cn(-c3ccccc3)nc2c1O [6-(2-(dimethylamino)ethylamino)-2-phenyl-2H-indazole-4,7-dione]",12000

# Stronger by IC50, values ahead:
row,IC50 [nM],Compound
1,130,"CCc1nc2c(O)c(N=CCN(C)C)cc(O)c2o1 [5-(2-(dimethylamino)ethylamino)-2-ethylbenzo[d]oxazole-4,7-dione]"
2,130,"CCc1nc2c(O)cc(N=CCN(C)C)c(O)c2o1 [6-(2-(dimethylamino)ethylamino)-2-ethylbenzo[d]oxazole-4,7-dione]"

# Source: BindingDB's records for doi:10.1016/j.bmcl.2005.09.030 (Institut Henri Beaufour, 2005)
